These results are taken from ChEMBL document CHEMBL4014350, “Alkoxyurea-Based Histone Deacetylase Inhibitors Increase Cisplatin Potency in Chemoresistant Cancer Cell Lines” (J Med Chem, 2017).

Assay [1] deals with T1, Histone deacetylase 1/6 (Homo sapiens) (UniProt Q13547+Q9UBN7). Briefly: Inhibition of HDAC1/HDAC6 in human Cal27CisR cells assessed as potentiation of 20 uM cisplatin-induced cytotoxicity by measuring combination index at 200 nM preincubated for 48 hrs followed by cisplatin treatment measured after 72 hrs by MTT assay.
Assay [2] addresses T1, Histone deacetylase 1/6 (Homo sapiens). Description: Inhibition of HDAC1/HDAC6 in human Cal27CisR cells assessed as potentiation of 20 uM cisplatin-induced cytotoxicity by measuring combination index at 300 nM preincubated for 48 hrs followed by cisplatin treatment measured after 72 hrs by MTT assay. Background: Tetrazolium dyes change colour on reduction, which living cells bring about.

In assay [3] the test system is CAL-27. Briefly: Potentiation of 5 uM cisplatin-induced cytotoxicity against human CAL27 cells assessed as decrease in cell viability by measuring combination index at 200 uM preincubated for 48 hrs followed by cisplatin treatment measured after 72 hrs by MTT assay. It is filed as functional. As to conditions: in the assay text read “at 200 nM” for “at 200 uM”. In short, it runs like this: (§1)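 HDAC inhibitor was added 48 h before cisplatin, then cells were exposed to cisplatin for 72 h and viability was read by MTT assay. Combination index was computed by the Chou–Talalay method: CI > 1 is antagonism, CI = 1 additive, CI < 0.9 synergism. Points with fraction affected below 0.20 were flagged.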

Assay [4] addresses T1, Histone deacetylase 1/6 (Homo sapiens). Briefly: Inhibition of HDAC1/HDAC6 in human Cal27CisR cells assessed as potentiation of 10 uM cisplatin-induced cytotoxicity by measuring combination index at 100 uM preincubated for 48 hrs followed by cisplatin treatment measured after 72 hrs by MTT assay. It is filed as cell-based. The gist of the method: (§2)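 Cal27CisR cells preincubated 48 h with the HDAC inhibitor, then exposed to cisplatin for 72 h. Viability read by MTT. Combination index calculated by the Chou–Talalay method: CI > 1 antagonism, CI = 1 additive, CI < 0.9 synergism. Points with fraction affected below 0.20 are flagged. Values are the mean of three experiments.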

Assay [5] has the same target. Briefly: Inhibition of HDAC1/HDAC6 in human Cal27CisR cells assessed as potentiation of 3.16 uM cisplatin-induced cytotoxicity by measuring combination index at 100 uM preincubated for 48 hrs followed by cisplatin treatment measured after 72 hrs by MTT assay. The assay is classed as cell-based. The gist of the method: as §2
For assay [6] the target is unchanged. Description: Inhibition of HDAC1/HDAC6 in human Cal27CisR cells assessed as potentiation of 5 uM cisplatin-induced cytotoxicity by measuring combination index at 400 uM preincubated for 48 hrs followed by cisplatin treatment measured after 72 hrs by MTT assay. It is filed as cell-based. The gist of the method: (§3)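 Cal27 and cisplatin-resistant Cal27CisR cells were preincubated with the HDAC inhibitor for 48 h, then given cisplatin in combination. Viability was read by MTT after 72 h. The combination index was computed by the Chou–Talalay method: CI > 1 is antagonism, CI = 1 is additive, and CI < 0.9 is synergism. Points with fraction affected below 0.20 were flagged.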

The target is the same in assay [7]. Description: Inhibition of HDAC1/HDAC6 in human Cal27CisR cells assessed as potentiation of 10 uM cisplatin-induced cytotoxicity by measuring combination index at 400 uM preincubated for 48 hrs followed by cisplatin treatment measured after 72 hrs by MTT assay. The assay is classed as cell-based. In short, it runs like this:
as §2

The target is the same in assay [8]. Briefly: Inhibition of HDAC1/HDAC6 in human Cal27CisR cells assessed as potentiation of 10 uM cisplatin-induced cytotoxicity by measuring combination index at 300 uM preincubated for 48 hrs followed by cisplatin treatment measured after 72 hrs by MTT assay. The assay is classed as cell-based. The gist of the method:
as §2

Assay [9] deals with CAL-27. Description: Potentiation of 0.316 uM cisplatin-induced cytotoxicity against human CAL27 cells assessed as decrease in cell viability by measuring combination index at 100 uM preincubated for 48 hrs followed by cisplatin treatment measured after 72 hrs by MTT assay. It is filed as functional. The settings on record: in the assay text read “at 100 nM” for “at 100 uM”. The gist of the method: as §3

The test system of assay [10] is CAL-27. Briefly: Potentiation of 0.316 uM cisplatin-induced cytotoxicity against human CAL27 cells assessed as decrease in cell viability by measuring combination index at 200 uM preincubated for 48 hrs followed by cisplatin treatment measured after 72 hrs by MTT assay. It is filed as functional. As to conditions: in the assay text read “at 200 nM” for “at 200 uM”. In short, it runs like this:
as §3

Assay [11] relates to CAL-27. Briefly: Potentiation of 2 uM cisplatin-induced cytotoxicity against human CAL27 cells assessed as decrease in cell viability by measuring combination index at 200 uM preincubated for 48 hrs followed by cisplatin treatment measured after 72 hrs by MTT assay. It is filed as functional. As to conditions: in the assay text read “at 200 nM” for “at 200 uM”. In short, it runs like this: as §1

In assay [12] the test system is CAL-27. Briefly: Potentiation of 0.316 uM cisplatin-induced cytotoxicity against human CAL27 cells assessed as decrease in cell viability by measuring combination index at 300 uM preincubated for 48 hrs followed by cisplatin treatment measured after 72 hrs by MTT assay. It is filed as functional. As to conditions: in the assay text read “at 300 nM” for “at 300 uM”. The gist of the method:
as §3

Assay [13] deals with T1, Histone deacetylase 1/6 (Homo sapiens). Briefly: Inhibition of HDAC1/HDAC6 in human Cal27CisR cells assessed as potentiation of 10 uM cisplatin-induced cytotoxicity by measuring combination index at 200 uM preincubated for 48 hrs followed by cisplatin treatment measured after 72 hrs by MTT assay. It is filed as cell-based. In short, it runs like this:
as §2

In assay [14] the test system is CAL-27. Briefly: Potentiation of 2 uM cisplatin-induced cytotoxicity against human CAL27 cells assessed as decrease in cell viability by measuring combination index at 300 uM preincubated for 48 hrs followed by cisplatin treatment measured after 72 hrs by MTT assay. The assay is classed as functional. The settings on record: in the assay text read “at 300 nM” for “at 300 uM”. The gist of the method: as §1

Assay [15] addresses T1, Histone deacetylase 1/6 (Homo sapiens). Briefly: Inhibition of HDAC1/HDAC6 in human Cal27CisR cells assessed as potentiation of 20 uM cisplatin-induced cytotoxicity by measuring combination index at 100 nM preincubated for 48 hrs followed by cisplatin treatment measured after 72 hrs by MTT assay.
The subject of assay [16] is CAL-27. Description: Induction of apoptosis in human CAL27 cells at 1 uM for 48 hrs by propidium iodide dye-based flow cytometry. It is filed as functional, cell-based.
The subject of assay [17] is CAL-27. Briefly: Potentiation of 0.5 uM cisplatin-induced cytotoxicity against human CAL27 cells assessed as decrease in cell viability by measuring combination index at 200 uM preincubated for 48 hrs followed by cisplatin treatment measured after 72 hrs by MTT assay. The assay is classed as functional. In short, it runs like this:
as §3

In assay [18] the test system is CAL-27. Description: Potentiation of 1 uM cisplatin-induced cytotoxicity against human CAL27 cells assessed as decrease in cell viability by measuring combination index at 300 uM preincubated for 48 hrs followed by cisplatin treatment measured after 72 hrs by MTT assay. It is filed as functional. The gist of the method: as §1
Assay [19] deals with CAL-27. Briefly: Potentiation of cisplatin-induced cytotoxicity against human CAL27 cells assessed as decrease in cell viability at 0.5 uM preincubated for 48 hrs followed by cisplatin treatment measured after 72 hrs by MTT assay relative to cisplatin alone. It is filed as functional. The gist of the method:
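Cells were preincubated 48 h with HDAC inhibitor, then cisplatin was added over a concentration range for 72 h, with MTT read-out. Shift factor is cisplatin-alone IC50 divided by combination IC50. Data are mean ± SEM of pooled data from at least three independent experiments, each in triplicate. Significance was by t test (p < 0.05).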

Assay [20] addresses T1, Histone deacetylase 1/6 (Homo sapiens). Description: Inhibition of HDAC1/HDAC6 in human Cal27CisR cells assessed as potentiation of 20 uM cisplatin-induced cytotoxicity by measuring combination index at 400 nM preincubated for 48 hrs followed by cisplatin treatment measured after 72 hrs by MTT assay.

The source made the active and inactive calls. The rule behind the calls is not given here.

T1 sequence (Q13547 whole entry, looked up): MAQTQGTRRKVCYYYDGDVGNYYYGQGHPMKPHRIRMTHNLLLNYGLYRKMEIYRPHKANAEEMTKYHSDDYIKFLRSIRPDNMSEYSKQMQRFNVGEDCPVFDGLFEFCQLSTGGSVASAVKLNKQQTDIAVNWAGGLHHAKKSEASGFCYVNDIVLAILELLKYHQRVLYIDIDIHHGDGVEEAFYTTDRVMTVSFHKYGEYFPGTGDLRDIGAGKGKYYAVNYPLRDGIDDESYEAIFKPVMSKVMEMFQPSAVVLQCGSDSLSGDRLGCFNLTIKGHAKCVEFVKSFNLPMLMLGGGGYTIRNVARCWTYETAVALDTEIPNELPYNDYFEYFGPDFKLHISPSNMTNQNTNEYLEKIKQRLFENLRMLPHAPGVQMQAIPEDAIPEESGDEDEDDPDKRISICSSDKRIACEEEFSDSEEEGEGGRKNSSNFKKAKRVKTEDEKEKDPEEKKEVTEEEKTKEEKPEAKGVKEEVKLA
T1 sequence (Q9UBN7 whole entry, looked up): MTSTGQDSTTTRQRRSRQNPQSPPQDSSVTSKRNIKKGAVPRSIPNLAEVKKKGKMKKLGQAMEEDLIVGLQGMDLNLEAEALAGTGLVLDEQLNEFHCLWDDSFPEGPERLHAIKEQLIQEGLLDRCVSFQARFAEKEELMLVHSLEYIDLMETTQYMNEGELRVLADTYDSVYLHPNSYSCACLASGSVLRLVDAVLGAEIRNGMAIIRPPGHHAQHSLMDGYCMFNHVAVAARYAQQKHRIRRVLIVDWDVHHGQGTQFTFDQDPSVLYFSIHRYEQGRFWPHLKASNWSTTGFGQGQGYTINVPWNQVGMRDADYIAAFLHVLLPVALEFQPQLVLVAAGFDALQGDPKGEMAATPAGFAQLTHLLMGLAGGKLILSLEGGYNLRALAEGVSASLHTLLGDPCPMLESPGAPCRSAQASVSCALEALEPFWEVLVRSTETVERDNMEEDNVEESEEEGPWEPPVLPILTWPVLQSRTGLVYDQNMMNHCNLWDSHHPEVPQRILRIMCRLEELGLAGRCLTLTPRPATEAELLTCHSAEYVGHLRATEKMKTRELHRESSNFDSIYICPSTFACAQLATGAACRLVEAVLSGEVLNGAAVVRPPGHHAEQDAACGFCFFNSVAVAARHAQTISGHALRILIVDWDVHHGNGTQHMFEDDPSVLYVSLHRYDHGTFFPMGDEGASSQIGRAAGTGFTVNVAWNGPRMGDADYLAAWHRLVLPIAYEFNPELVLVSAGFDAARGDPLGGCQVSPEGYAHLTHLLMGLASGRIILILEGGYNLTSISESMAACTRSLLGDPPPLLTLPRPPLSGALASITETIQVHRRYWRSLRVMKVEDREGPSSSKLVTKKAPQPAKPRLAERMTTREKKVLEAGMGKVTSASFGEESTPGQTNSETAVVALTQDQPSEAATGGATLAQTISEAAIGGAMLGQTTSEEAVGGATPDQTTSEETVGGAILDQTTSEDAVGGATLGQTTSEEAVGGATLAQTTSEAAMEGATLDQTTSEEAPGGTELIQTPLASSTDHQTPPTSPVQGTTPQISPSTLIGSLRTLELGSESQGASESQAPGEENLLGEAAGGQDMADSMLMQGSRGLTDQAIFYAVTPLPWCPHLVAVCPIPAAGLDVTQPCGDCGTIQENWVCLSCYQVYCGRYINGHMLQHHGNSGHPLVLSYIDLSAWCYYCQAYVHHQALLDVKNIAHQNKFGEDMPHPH

As to `COc1cc(NC(=O)NOCCCCCC(=O)NO)c2nc(OC)cc(C)c2c1`, the CI in [1] was found to be 0.19; in assay [2], 0.17; in the assay on CAL-27 [3], 0.22; in assay [4], 0.41; in assay [5], 0.89; in assay [6], 0.19. In addition, the CI in assay [7] was 0.16; in [8], 0.18; with CAL-27 [9], below 0.2; in the assay with CAL-27 [10] it was below 0.2; with CAL-27 [11], 0.33; with CAL-27 [12], below 0.2. Further, the CI in assay [13] worked out at 0.21; in the assay with CAL-27 [14] it was 0.38; in assay [15] it was 0.34; in the assay on CAL-27 [17], 0.96; in the assay on CAL-27 [18], 0.64; in [20], 0.16. Besides, the outcome with CAL-27 [16] was inactive. The “fold change (FC)” value in the assay with CAL-27 [19] is reported as 8.7.
On to `COc1cc(NC(=O)NOCCCCCC(=O)NO)c2nccc(C)c2c1`, for which the CI in [1] is 0.33; in assay [2], 0.34; in the assay on CAL-27 [3], 0.29; in [4], below 0.2; in [5] it was below 0.2; in assay [6], 0.56. Besides, the CI was 0.26 in [7]; 0.43 in [8]; below 0.2 in the assay on CAL-27 [9]; below 0.2 in the assay on CAL-27 [10]; 0.39 with CAL-27 [11]; below 0.2 with CAL-27 [12]. Besides, the CI was 0.48 in [13]; 0.31 with CAL-27 [14]; 0.73 in [15]; below 0.2 with CAL-27 [17]; 0.44 in the assay on CAL-27 [18]; 0.28 in assay [20]. Further, the result in the assay on CAL-27 [16] was inactive. Also, in the assay on CAL-27 [19], the “fold change (FC)” value came out at 6.1.
